Experimental data published in ChEMBL document CHEMBL1156633, “Discovery of novel and long acting muscarinic acetylcholine receptor antagonists” (J Med Chem, 2008).
One block for each molecule: values may come before it. Calls of active or inactive are those of the source. No cut-off for these calls is given here.

Columns and labels:
[1] = tested on: Mus musculus; experiment: Inhibition of methacholine-induced bronchoconstriction in conscious BALB/c mouse at 5 ug, intranasally administered as single dose after 5 hrs 15 mins; type: functional, organism-based
Procedure, shortened: (§1)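 Conscious mice given a single intranasal dose of 5 µg/animal, then challenged with methacholine to induce bronchoconstriction. Inhibition of bronchoconstriction was assessed at set times after dosing.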

[2] = tested on: Mus musculus; experiment: Inhibition of methacholine-induced bronchoconstriction in conscious BALB/c mouse at 5 ug, intranasally administered as single dose after 48 hrs; type: functional; parameters: scale not given: the % may be the effect or the level left; procedure, shortened: as §1
[3] = Half life in Sprague-Dawley rat at 2.2 mg/kg, iv and 4.8 mg/kg, po; type: ADME, organism-based; details: in vivo
[4] = target: Cytochrome P450 2C9 (Homo sapiens, UniProt P11712); experiment: Inhibition of CYP2C9; type: ADME
[5] = Permeability across artificial membrane; type: ADME; details: PAMPA; read-out: permeability
[6] = target: Cytochrome P450 2D6 (Homo sapiens, UniProt P10635); experiment: Inhibition of CYP2D6; type: ADME
[7] = Antagonist activity at alpha1 nicotinic acetylcholine receptor; type: functional
[8] = Antagonist activity at alpha3 nicotinic acetylcholine receptor; type: functional
[9] = target: Cytochrome P450 2C19 (Homo sapiens, UniProt P33261); experiment: Inhibition of CYP2C19; type: ADME
[10] = Volume of distribution at steady state in Sprague-Dawley rat at 2.2 mg/kg, iv and 4.8 mg/kg, po; type: ADME, organism-based; details: in vivo, read-out: Vdss
[11] = tested on: Mus musculus; experiment: Inhibition of methacholine-induced bronchoconstriction in conscious BALB/c mouse at 5 ug, intranasally administered as single dose after 24 hrs; type: functional; parameters: scale not given: the % may be the effect or the level left; procedure, shortened: as §1
[12] = Clearance in Sprague-Dawley rat at 2.2 mg/kg, iv and 4.8 mg/kg, po; type: ADME, organism-based; details: in vivo
[13] = target: T1, Muscarinic acetylcholine receptor M2 (Homo sapiens, UniProt P08172); experiment: Antagonist activity at human muscarinic acetylcholine M2 receptor expressed in CHO cells coexpressed with Gqi5 assessed as inhibition of acetylcholine-induced calcium mobilization by single concentration kinetic FLIPR assay; type: functional, cell-based; details: read-out: pA2 (converted)
T1 sequence (P08172 whole entry): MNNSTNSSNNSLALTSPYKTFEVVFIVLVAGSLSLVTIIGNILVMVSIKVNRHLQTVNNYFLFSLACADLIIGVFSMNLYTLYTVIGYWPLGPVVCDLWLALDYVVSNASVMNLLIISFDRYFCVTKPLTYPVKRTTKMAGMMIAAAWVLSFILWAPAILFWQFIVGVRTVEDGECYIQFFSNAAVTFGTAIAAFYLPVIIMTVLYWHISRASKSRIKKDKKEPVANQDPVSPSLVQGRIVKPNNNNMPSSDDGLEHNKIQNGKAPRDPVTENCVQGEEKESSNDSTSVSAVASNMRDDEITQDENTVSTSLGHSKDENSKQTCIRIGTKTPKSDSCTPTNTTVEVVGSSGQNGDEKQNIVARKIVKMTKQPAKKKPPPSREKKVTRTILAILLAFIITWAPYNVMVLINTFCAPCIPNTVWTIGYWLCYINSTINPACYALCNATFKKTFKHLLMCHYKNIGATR
Procedure, shortened: (§2)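 CHO cells stably expressing the human recombinant muscarinic receptor subtype, in a fluorometric imaging plate reader (FLIPR) assay. Read-out is inhibition of acetylcholine-mediated intracellular Ca2+ mobilization. Results are the mean of at least two determinations.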

[14] = target: T2, Muscarinic acetylcholine receptor M1 (Homo sapiens, UniProt P11229); experiment: Antagonist activity at human muscarinic acetylcholine M1 receptor expressed in CHO cells assessed as inhibition of acetylcholine-induced calcium mobilization by single concentration kinetic FLIPR assay; type: functional, cell-based; details: read-out: pA2 (converted); procedure, shortened: as §2
T2 sequence (P11229 whole entry): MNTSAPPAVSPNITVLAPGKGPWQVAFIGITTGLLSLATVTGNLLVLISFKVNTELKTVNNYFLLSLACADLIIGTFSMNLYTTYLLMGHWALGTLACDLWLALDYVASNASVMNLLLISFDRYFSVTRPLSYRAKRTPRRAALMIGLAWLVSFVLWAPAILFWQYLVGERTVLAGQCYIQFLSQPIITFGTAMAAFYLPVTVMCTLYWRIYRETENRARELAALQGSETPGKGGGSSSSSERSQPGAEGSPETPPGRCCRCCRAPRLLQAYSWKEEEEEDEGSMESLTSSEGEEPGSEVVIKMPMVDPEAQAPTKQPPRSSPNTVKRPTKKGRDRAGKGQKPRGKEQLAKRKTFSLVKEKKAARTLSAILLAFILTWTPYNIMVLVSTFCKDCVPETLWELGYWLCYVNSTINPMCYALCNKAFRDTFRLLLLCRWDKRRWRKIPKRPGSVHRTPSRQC

[15] = target: T3, Muscarinic acetylcholine receptor M3 (Homo sapiens, UniProt P20309); experiment: Antagonist activity at human muscarinic acetylcholine M3 receptor expressed in CHO cells assessed as inhibition of acetylcholine-induced calcium mobilization by single concentration kinetic FLIPR assay; type: functional, cell-based; details: read-out: pA2 (converted); procedure, shortened: as §2
[16] = target: Muscarinic acetylcholine receptor M3 (Homo sapiens); experiment: Selectivity for human muscarinic acetylcholine M3 receptor over human muscarinic acetylcholine M2 receptor
[17] = target: Muscarinic acetylcholine receptor M1 and M3 (Homo sapiens) (UniProt P20309+P11229); experiment: Selectivity for human muscarinic acetylcholine M3 receptor over human muscarinic acetylcholine M1 receptor
Procedure, shortened: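 Ratio of M1 to M3 potency from FLIPR functional assays measuring inhibition of acetylcholine-induced intracellular Ca²⁺ mobilization. The M3 assay used CHO cells stably expressing human recombinant M3 receptor; the M1 assay is described only as a FLIPR assay. pIC50 values are the mean of at least two determinations.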

[18] = target: T1, Muscarinic acetylcholine receptor M2; experiment: Antagonist activity at human muscarinic acetylcholine M2 receptor expressed in CHO cells coexpressed with Gqi5 assessed as inhibition of acetylcholine-induced calcium mobilization by FLIPR assay; type: functional, cell-based
Procedure, shortened: (§3)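 Readout: inhibition of acetylcholine-mediated intracellular Ca2+ mobilization in CHO cells expressing the human receptor subtype, reported as pIC50. Values are the mean of at least two determinations, standard deviation below 0.3 unless otherwise noted.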

[19] = target: T3, Muscarinic acetylcholine receptor M3; experiment: Antagonist activity at human muscarinic acetylcholine M3 receptor expressed in CHO cells assessed as inhibition of acetylcholine-induced calcium mobilization by FLIPR assay; type: functional, cell-based
Procedure, shortened: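 Readout: inhibition of acetylcholine-mediated intracellular Ca2+ mobilization in CHO cells stably expressing human recombinant M3 receptor, reported as pIC50. Values are the mean of at least two determinations, standard deviation below 0.3 unless otherwise noted.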

[20] = target: T2, Muscarinic acetylcholine receptor M1; experiment: Antagonist activity at human muscarinic acetylcholine M1 receptor expressed in CHO cells assessed as inhibition of acetylcholine-induced calcium mobilization by FLIPR assay; type: functional, cell-based; procedure, shortened: as §3
[21] = target: T4, Substance-K receptor (Homo sapiens) (UniProt P21452); experiment: Inhibition of NK2 receptor at 1 uM
T4 sequence (whole entry): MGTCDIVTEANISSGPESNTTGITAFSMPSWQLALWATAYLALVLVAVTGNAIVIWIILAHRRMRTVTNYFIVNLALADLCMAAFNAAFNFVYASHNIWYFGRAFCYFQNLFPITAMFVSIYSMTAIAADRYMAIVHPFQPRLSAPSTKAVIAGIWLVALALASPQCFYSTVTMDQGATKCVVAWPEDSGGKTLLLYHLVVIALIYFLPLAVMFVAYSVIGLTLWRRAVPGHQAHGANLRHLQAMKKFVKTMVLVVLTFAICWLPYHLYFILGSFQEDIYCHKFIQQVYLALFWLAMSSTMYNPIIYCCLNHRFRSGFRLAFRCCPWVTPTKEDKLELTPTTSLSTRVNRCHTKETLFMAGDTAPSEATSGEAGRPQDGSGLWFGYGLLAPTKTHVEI

[22] = tested on: Cavia porcellus; experiment: Inhibition of acetylcholine-induced bronchoconstriction in conscious Dunkin-Hartley guinea pig assessed as enhanced pause at 2.5 ug, intratracheally administered as single dose after 24 hrs
[23] = tested on: Cavia porcellus; experiment: Inhibition of acetylcholine-induced bronchoconstriction in conscious Dunkin-Hartley guinea pig assessed as enhanced pause at 2.5 ug, intratracheally administered as single dose after 4 hrs

T3 sequence (P20309 whole entry): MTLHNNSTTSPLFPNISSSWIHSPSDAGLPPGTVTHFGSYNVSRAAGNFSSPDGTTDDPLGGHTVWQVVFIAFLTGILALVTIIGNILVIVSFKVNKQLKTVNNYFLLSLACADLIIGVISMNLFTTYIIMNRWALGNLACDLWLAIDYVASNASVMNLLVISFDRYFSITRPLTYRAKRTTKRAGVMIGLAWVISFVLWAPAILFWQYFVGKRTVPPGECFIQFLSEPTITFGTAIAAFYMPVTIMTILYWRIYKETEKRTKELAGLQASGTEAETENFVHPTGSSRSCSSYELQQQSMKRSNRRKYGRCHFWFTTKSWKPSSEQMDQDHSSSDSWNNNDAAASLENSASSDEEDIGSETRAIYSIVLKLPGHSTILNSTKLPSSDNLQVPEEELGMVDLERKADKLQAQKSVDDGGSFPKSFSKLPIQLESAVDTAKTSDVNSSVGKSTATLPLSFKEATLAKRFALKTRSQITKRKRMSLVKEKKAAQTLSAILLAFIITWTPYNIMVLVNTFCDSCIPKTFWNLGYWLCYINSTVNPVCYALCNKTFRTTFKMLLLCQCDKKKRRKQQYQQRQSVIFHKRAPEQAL
Muscarinic acetylcholine receptor M1 and M3 (Homo sapiens), sequence (P20309 whole entry, looked up, one chain of several): as the sequence (P20309 whole entry) above
Cytochrome P450 2C19, sequence (P33261 whole entry): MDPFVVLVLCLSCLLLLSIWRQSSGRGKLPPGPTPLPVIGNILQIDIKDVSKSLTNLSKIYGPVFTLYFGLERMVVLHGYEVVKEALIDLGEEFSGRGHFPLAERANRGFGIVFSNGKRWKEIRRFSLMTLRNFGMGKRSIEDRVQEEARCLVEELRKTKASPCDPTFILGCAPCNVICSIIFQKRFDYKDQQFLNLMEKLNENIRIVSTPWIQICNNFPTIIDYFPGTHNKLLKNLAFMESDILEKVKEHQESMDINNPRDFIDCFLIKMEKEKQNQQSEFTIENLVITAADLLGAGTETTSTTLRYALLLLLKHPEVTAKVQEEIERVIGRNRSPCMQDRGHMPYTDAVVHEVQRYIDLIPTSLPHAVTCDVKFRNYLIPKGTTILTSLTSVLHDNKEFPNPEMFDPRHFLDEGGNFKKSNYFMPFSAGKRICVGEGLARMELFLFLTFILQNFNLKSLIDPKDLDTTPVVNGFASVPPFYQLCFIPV
Cytochrome P450 2D6, sequence (P10635 whole entry): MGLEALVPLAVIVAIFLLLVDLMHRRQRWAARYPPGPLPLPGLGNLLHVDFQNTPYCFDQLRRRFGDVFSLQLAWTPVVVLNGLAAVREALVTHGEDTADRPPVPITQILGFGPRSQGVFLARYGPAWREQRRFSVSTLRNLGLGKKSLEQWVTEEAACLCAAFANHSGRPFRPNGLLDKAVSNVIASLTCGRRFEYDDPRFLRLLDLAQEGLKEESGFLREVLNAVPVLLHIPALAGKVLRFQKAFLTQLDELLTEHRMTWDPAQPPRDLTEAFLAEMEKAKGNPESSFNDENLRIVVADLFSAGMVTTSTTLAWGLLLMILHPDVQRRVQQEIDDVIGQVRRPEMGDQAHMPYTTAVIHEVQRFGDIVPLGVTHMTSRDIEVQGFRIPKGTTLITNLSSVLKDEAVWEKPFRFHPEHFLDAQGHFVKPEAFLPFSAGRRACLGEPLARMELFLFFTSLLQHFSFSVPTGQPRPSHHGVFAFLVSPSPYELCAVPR
Cytochrome P450 2C9, sequence (P11712 whole entry): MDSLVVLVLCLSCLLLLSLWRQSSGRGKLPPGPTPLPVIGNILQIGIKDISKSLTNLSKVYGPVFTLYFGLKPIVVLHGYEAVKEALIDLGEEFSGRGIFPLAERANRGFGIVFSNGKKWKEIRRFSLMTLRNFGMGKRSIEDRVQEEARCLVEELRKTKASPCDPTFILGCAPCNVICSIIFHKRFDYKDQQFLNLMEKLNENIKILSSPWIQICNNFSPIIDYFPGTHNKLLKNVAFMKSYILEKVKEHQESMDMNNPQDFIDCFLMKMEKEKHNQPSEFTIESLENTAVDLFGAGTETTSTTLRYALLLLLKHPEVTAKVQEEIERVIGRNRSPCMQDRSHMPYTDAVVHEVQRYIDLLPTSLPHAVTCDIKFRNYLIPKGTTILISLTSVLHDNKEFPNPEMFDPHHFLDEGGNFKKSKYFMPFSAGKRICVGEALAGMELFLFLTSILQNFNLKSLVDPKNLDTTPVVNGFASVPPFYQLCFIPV

half-life [3]: 1.1 h
IC50 [4]: > 10000 nM
Papp [5]: < 3 nm/s
IC50 [6]: 3980 nM
pIC50 [7]: 6.1
pIC50 [8]: 6.1
IC50 [9]: > 10000 nM
Vd [10]: 0.55 L/kg
clearance [12]: 0.9 L/h/kg
Kb [13]: 1 nM
SMILES: CC(C)OC(=O)c1ccc(NC(=O)N[C@@H](Cc2ccc(O)cc2)C(=O)N[C@H]2CCC[N+](C)(Cc3cccc(O)c3)C2)cc1.[I-] (stereo not given in full)
Activity [1]: Active
Activity [2]: > 30%
Activity [11]: > 80%

Kb [14]: 0.794 nM
Kb [15]: 0.0251 nM
pA2 [16]: 10.6
Kb [13]: 1.58 nM
Selectivity ratio [17]: 30
SMILES: Cc1cn2cc(CNC(=O)[C@H](Cc3ccc(O)cc3)NC(=O)Nc3ccc(C(=O)OC(C)C)cc3)[n+](Cc3ccc4ccccc4c3)c2s1.O=C([O-])C(F)(F)F
Activity [1]: Active
Activity [2]: > 60%
Activity [11]: > 80%

IC50 [18]: 1580 nM
IC50 [19]: 1580 nM
IC50 [20]: 3980 nM
SMILES: CCOC(=O)c1ccc(NC(=O)N[C@@H](Cc2ccc(O)cc2)C(=O)N[C@@H]2CCN(Cc3ccc(O)cc3)C2)cc1

IC50 [18]: 126 nM
IC50 [19]: 15.8 nM
IC50 [20]: 1000 nM
Selectivity ratio [17]: 80
SMILES: CCOC(=O)c1ccc(NC(=O)N[C@@H](Cc2ccc(O)cc2)C(=O)N[C@H]2CCN(Cc3ccc(O)cc3)C2)cc1

inhibition [21]: 74%
Kb [14]: 0.316 nM
Kb [15]: 0.0126 nM
Kb [13]: 0.2 nM
Selectivity ratio [17]: 25
SMILES: Cc1cn2cc(CNC(=O)[C@H](Cc3ccc(O)cc3)NC(=O)Nc3ccc(C(=O)OC4CCCCC4)s3)[n+](Cc3ccc4ccccc4c3)c2s1.[I-]
inhibition (INH) [22]: 88%
inhibition (INH) [23]: 93%

IC50 [18]: 158 nM
IC50 [19]: 20 nM
IC50 [20]: 2000 nM
Selectivity ratio [17]: 100
SMILES: CCOC(=O)c1ccc(NC(=O)N[C@@H](Cc2ccc(O)cc2)C(=O)NC2CCN(Cc3ccc(O)cc3)C2)cc1 (stereo not given in full)

IC50 [18]: 5010 nM
IC50 [19]: 3160 nM
IC50 [20]: 12600 nM
SMILES: CCOC(=O)c1ccc(NC(=O)N[C@H](Cc2ccc(O)cc2)C(=O)N[C@H]2CCN(Cc3ccc(O)cc3)C2)cc1

IC50 [18]: 20000 nM
IC50 [19]: 20000 nM
IC50 [20]: 20000 nM
SMILES: CCOC(=O)c1ccc(NC(=O)N[C@H](Cc2ccc(O)cc2)C(=O)N[C@@H]2CCN(Cc3ccc(O)cc3)C2)cc1
